Columns and labels:
Hepatitis B virus [1] = assay: Antiviral activity against Hepatitis B virus infected in HepG2.2.15 assessed as inhibition of HBsAg production at <245.1 +/- 4.8 uM by EIA; type: functional, organism-based; conditions: hepg2 2.2.15
[2] = Cytotoxicity against human HepG2(2.2.15) after 9 days by neutral dye uptake method; type: cell-based; conditions: HepG2(2.2.15) cells
How it was run: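 Confluent 2.2.15 cells were exposed to compound in culture medium for 9 consecutive days, with untreated controls on every plate. Viability was read as neutral red uptake by absorbance at 510 nm relative to untreated cells, giving CC50. Mean and SD of three separate experiments.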

Hepatitis B virus [3] = assay: Antiviral activity against Hepatitis B virus infected in HepG2.2.15 assessed as inhibition of HBV replication at <245.1 +/- 4.8 uM by quantitative Southern blot hybridization analysis; type: functional, organism-based; conditions: hepg2 2.2.15
Hepatitis B virus [4] = assay: Antiviral activity against Hepatitis B virus infected in HepG2.2.15 assessed as inhibition of HBsAg production at <227.0 +/- 4.1 uM by EIA; type: functional, organism-based; conditions: hepg2 2.2.15
Hepatitis B virus [5] = assay: Antiviral activity against Hepatitis B virus infected in HepG2.2.15 assessed as inhibition of HBV replication at <227.0 +/- 4.1 uM by quantitative Southern blot hybridization analysis; type: functional, organism-based; conditions: hepg2 2.2.15
Hepatitis B virus [6] = assay: Antiviral activity against Hepatitis B virus infected in HepG2.2.15 assessed as inhibition of HBsAg production at <86.9 +/- 3.6 uM by EIA; type: functional, organism-based; conditions: hepg2 2.2.15
Hepatitis B virus [7] = assay: Antiviral activity against Hepatitis B virus infected in HepG2.2.15 assessed as inhibition of HBV replication at <86.9 +/- 3.6 uM by quantitative Southern blot hybridization analysis; type: functional, organism-based; conditions: hepg2 2.2.15
[8] = Selectivity index, ratio of CC50 for human HepG2.2.15 cells to IC50 for inhibition of HBsAg production; type: functional
How it was run: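 SI = CC50/IC50. CC50 is from neutral red uptake after 9 days of treatment. IC50 is from HBsAg EIA after eight daily doses, in 2.2.15 cells.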

Hepatitis B virus [9] = assay: Antiviral activity against Hepatitis B virus infected in HepG2.2.15 assessed as inhibition of HBV replication at <209.8 +/- 4.7 uM by quantitative Southern blot hybridization analysis; type: functional, organism-based; conditions: hepg2 2.2.15
Hepatitis B virus [10] = assay: Antiviral activity against Hepatitis B virus infected in HepG2.2.15 assessed as inhibition of HBsAg production by EIA; type: functional, organism-based; conditions: HepG2 2.2.15
How it was run: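 HBsAg secreted into the medium by confluent 2.2.15 cultures (RPMI 1640, 2% FBS) measured by semiquantitative enzyme immunoassay eight days after the first of eight consecutive daily treatments. Medium and compound were renewed daily, with an untreated cell control. Gives the 50% inhibitory concentration; mean and SD from three separate experiments.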

Hepatitis B virus [11] = assay: Antiviral activity against Hepatitis B virus infected in HepG2.2.15 assessed as inhibition of HBsAg production at <74.8 +/- 3.9 uM by EIA; type: functional, organism-based; conditions: hepg2 2.2.15
Hepatitis B virus [12] = assay: Antiviral activity against Hepatitis B virus infected in HepG2.2.15 assessed as inhibition of HBV replication at <74.8 +/- 3.9 uM by quantitative Southern blot hybridization analysis; type: functional, organism-based; conditions: hepg2 2.2.15
Hepatitis B virus [13] = assay: Antiviral activity against Hepatitis B virus infected in HepG2.2.15 assessed as inhibition of HBV replication at <64.5 +/- 2.8 uM by quantitative Southern blot hybridization analysis; type: functional, organism-based; conditions: hepg2 2.2.15
[14] = Selectivity index, ratio of CC50 for human HepG2.2.15 cells to IC50 for inhibition of Hepatitis B virus DNA replication; type: functional
How it was run: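 SI = CC50/IC50. CC50 is from neutral red uptake after 9 days of treatment. IC50 is from Southern blot of intracellular HBV DNA after eight daily doses, in 2.2.15 cells.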

Hepatitis B virus [15] = assay: Antiviral activity against Hepatitis B virus infected in HepG2.2.15 assessed as inhibition of HBV replication by quantitative Southern blot hybridization analysis; type: functional, organism-based; conditions: HepG2 2.2.15
How it was run: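 Confluent 2.2.15 cells in RPMI 1640 with 2% FBS, dosed daily for eight consecutive days, with medium and compound replaced each day; untreated cell control. Intracellular HBV DNA quantified by Southern blot hybridization eight days after first treatment. IC50 is 50% inhibitory concentration; mean and SD of three separate experiments.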

Hepatitis B virus [16] = assay: Antiviral activity against Hepatitis B virus infected in HepG2.2.15 assessed as inhibition of HBsAg production at <76.3 +/- 3.3 uM by EIA; type: functional, organism-based; conditions: hepg2 2.2.15
Hepatitis B virus [17] = assay: Antiviral activity against Hepatitis B virus infected in HepG2.2.15 assessed as inhibition of HBsAg production at <101.2 +/- 3.8 by EIA; type: functional, organism-based; conditions: hepg2 2.2.15
Hepatitis B virus [18] = assay: Antiviral activity against Hepatitis B virus infected in HepG2.2.15 assessed as inhibition of HBsAg production at <80.1 +/- 3.5 uM by EIA; type: functional, organism-based; conditions: hepg2 2.2.15
Hepatitis B virus [19] = assay: Antiviral activity against Hepatitis B virus infected in HepG2.2.15 assessed as inhibition of HBsAg production at <60.8 +/- 4.6 uM by EIA; type: functional, organism-based; conditions: hepg2 2.2.15
Hepatitis B virus [20] = assay: Antiviral activity against Hepatitis B virus infected in HepG2.2.15 assessed as inhibition of HBsAg production at <91.2 +/- 3.5 uM by EIA; type: functional, organism-based; conditions: hepg2 2.2.15
Hepatitis B virus [21] = assay: Antiviral activity against Hepatitis B virus infected in HepG2.2.15 assessed as inhibition of HBV replication at <64.5 +/- 4.2 uM by quantitative Southern blot hybridization analysis; type: functional, organism-based; conditions: hepg2 2.2.15
Hepatitis B virus [22] = assay: Antiviral activity against Hepatitis B virus infected in HepG2.2.15 assessed as inhibition of HBsAg production at <64.5 +/- 4.2 uM by EIA; type: functional, organism-based; conditions: hepg2 2.2.15
Hepatitis B virus [23] = assay: Antiviral activity against Hepatitis B virus infected in HepG2.2.15 assessed as inhibition of HBsAg production at <163.9 +/- 4.4 uM by EIA; type: functional, organism-based; conditions: hepg2 2.2.15
Hepatitis B virus [24] = assay: Antiviral activity against Hepatitis B virus infected in HepG2.2.15 assessed as inhibition of HBV replication at <102.7 +/- 3.3 uM by quantitative Southern blot hybridization analysis; type: functional, organism-based; conditions: hepg2 2.2.15
Hepatitis B virus [25] = assay: Antiviral activity against Hepatitis B virus infected in HepG2.2.15 assessed as inhibition of HBsAg production at <102.7 +/- 3.3 uM by EIA; type: functional, organism-based; conditions: hepg2 2.2.15
Hepatitis B virus [26] = assay: Antiviral activity against Hepatitis B virus infected in HepG2.2.15 assessed as inhibition of HBV replication at <900.5 +/- 5.3 uM by quantitative Southern blot hybridization analysis; type: functional, organism-based; conditions: hepg2 2.2.15
Hepatitis B virus [27] = assay: Antiviral activity against Hepatitis B virus infected in HepG2.2.15 assessed as inhibition of HBV replication at <556.9 +/- 1.8 uM by quantitative Southern blot hybridization analysis; type: functional, organism-based; conditions: hepg2 2.2.15
Hepatitis B virus [28] = assay: Antiviral activity against Hepatitis B virus infected in HepG2.2.15 assessed as inhibition of HBV replication at <757.8 +/- 4.3 uM by quantitative Southern blot hybridization analysis; type: functional, organism-based; conditions: hepg2 2.2.15
Hepatitis B virus [29] = assay: Antiviral activity against Hepatitis B virus infected in HepG2.2.15 assessed as inhibition of HBV replication at <739.9 +/- 3.6 uM by quantitative Southern blot hybridization analysis; type: functional, organism-based; conditions: hepg2 2.2.15
Hepatitis B virus [30] = assay: Antiviral activity against Hepatitis B virus infected in HepG2.2.15 assessed as inhibition of HBV replication at <622.8 +/- 3.4 uM by quantitative Southern blot hybridization analysis; type: functional, organism-based; conditions: hepg2 2.2.15
Hepatitis B virus [31] = assay: Antiviral activity against Hepatitis B virus infected in HepG2.2.15 assessed as inhibition of HBV replication at <506.3 +/- 3.2 uM by quantitative Southern blot hybridization analysis; type: functional, organism-based; conditions: hepg2 2.2.15
Hepatitis B virus [32] = assay: Antiviral activity against Hepatitis B virus infected in HepG2.2.15 assessed as inhibition of HBsAg production at <2183.1 +/- 4.1 by EIA; type: functional, organism-based; conditions: hepg2 2.2.15

| SMILES | CC50 at 216 h [2] | Selectivity Index [8] | IC50 (Hepatitis B virus [10]) | Selectivity Index [14] | further results |
| --- | --- | --- | --- | --- | --- |
| CN(C)Cc1c(O)ccc2c1nc(CSc1ccccc1)n2C | 245 µM |  |  |  | IC50 (Hepatitis B virus [1]): Not Active; IC50 (Hepatitis B virus [3]): Not Active |
| Cn1c(CSc2ccccc2)nc2c(CN3CCCC3)c(O)ccc21 | 227 µM |  |  |  | IC50 (Hepatitis B virus [4]): Not Active; IC50 (Hepatitis B virus [5]): Not Active |
| Cn1c(CSc2ccccc2)nc2c(CN3CCOCC3)c(O)ccc21 | 86.9 µM |  |  |  | IC50 (Hepatitis B virus [6]): Not Active; IC50 (Hepatitis B virus [7]): Not Active |
| CN1CCN(Cc2c(O)ccc3c2nc(CSc2ccccc2)n3C)CC1 | 210 µM | 7.8 | 27 µM |  | IC50 (Hepatitis B virus [9]): Not Active |
| Cn1c(CSc2ccc(F)cc2)nc2c(CN3CCCC3)c(O)ccc21 | 74.8 µM |  |  |  | IC50 (Hepatitis B virus [11]): Not Active; IC50 (Hepatitis B virus [12]): Not Active |
| CN1CCN(Cc2c(O)ccc3c2nc(CSc2ccc(F)cc2)n3C)CC1 | 64.5 µM | 6 | 10.7 µM |  | IC50 (Hepatitis B virus [13]): Not Active |
| Cn1c(CSc2ccccc2)nc2c(Cn3ccnc3)c(O)ccc21 | 76.3 µM |  |  | 8.4 | IC50 (Hepatitis B virus [15]): 9.1 µM; IC50 (Hepatitis B virus [16]): Not Active |
| Cc1nccn1Cc1c(O)ccc2c1nc(CSc1ccccc1)n2C | 101 µM |  |  | 13 | IC50 (Hepatitis B virus [15]): 7.8 µM; IC50 (Hepatitis B virus [17]): Not Active |
| Cn1c(CSc2ccc(F)cc2)nc2c(Cn3ccnc3)c(O)ccc21 | 80.1 µM |  |  | 6.9 | IC50 (Hepatitis B virus [15]): 11.6 µM; IC50 (Hepatitis B virus [18]): Not Active |
| Cc1ccc(SCc2nc3c(Cn4ccnc4)c(O)ccc3n2C)cc1 | 60.8 µM |  |  | 1.9 | IC50 (Hepatitis B virus [15]): 32.6 µM; IC50 (Hepatitis B virus [19]): Not Active |
| Cc1ccc(SCc2nc3c(Cn4ccnc4C)c(O)ccc3n2C)cc1 | 91.2 µM |  |  | 2.5 | IC50 (Hepatitis B virus [15]): 36.1 µM; IC50 (Hepatitis B virus [20]): Not Active |
| COc1ccc(SCc2nc3c(Cn4ccnc4)c(O)ccc3n2C)cc1 | 64.5 µM |  |  |  | IC50 (Hepatitis B virus [21]): Not Active; IC50 (Hepatitis B virus [22]): Not Active |
| COc1ccc(SCc2nc3c(Cn4ccnc4C)c(O)ccc3n2C)cc1 | 164 µM |  |  | 3.7 | IC50 (Hepatitis B virus [15]): 44.5 µM; IC50 (Hepatitis B virus [23]): Not Active |
| COc1cccc(SCc2nc3c(Cn4ccnc4C)c(O)ccc3n2C)c1 | 103 µM |  |  |  | IC50 (Hepatitis B virus [24]): Not Active; IC50 (Hepatitis B virus [25]): Not Active |
| Cn1c(C[S+]([O-])c2ccccc2)nc2c(CN3CCOCC3)c(O)ccc21 (configuration not stated) | 900 µM | 2.2 | 401 µM |  | IC50 (Hepatitis B virus [26]): Not Active |
| Cn1c(C[S+]([O-])c2ccccc2)nc2c(Cn3ccnc3)c(O)ccc21 (configuration not stated) | 557 µM | 2.9 | 189 µM |  | IC50 (Hepatitis B virus [27]): Not Active |
| Cc1ccc([S+]([O-])Cc2nc3c(Cn4ccnc4)c(O)ccc3n2C)cc1 (configuration not stated) | 758 µM | 4.3 | 176 µM |  | IC50 (Hepatitis B virus [28]): Not Active |
| Cn1c(CS(=O)(=O)c2ccccc2)nc2c(CN3CCOCC3)c(O)ccc21 | 740 µM | 2.3 | 326 µM |  | IC50 (Hepatitis B virus [29]): Not Active |
| Cn1c(CS(=O)(=O)c2ccccc2)nc2c(Cn3ccnc3)c(O)ccc21 | 623 µM | 8.9 | 70.2 µM |  | IC50 (Hepatitis B virus [30]): Not Active |
| Cc1ccc(S(=O)(=O)Cc2nc3c(Cn4ccnc4)c(O)ccc3n2C)cc1 | 506 µM | 8.1 | 62.6 µM |  | IC50 (Hepatitis B virus [31]): Not Active |
| Nc1ccn([C@@H]2CS[C@H](CO)O2)c(=O)n1 [LAMIVUDINE] | 2180 µM |  |  | 9.1 | IC50 (Hepatitis B virus [32]): Not Active |
